The source of these data is ChEMBL document CHEMBL4004830 (J Med Chem, 2017).

The target in assay [1] is Cyclin-dependent kinase 7/ cyclin H (Homo sapiens, UniProt P50613). Nature of the assay: (§1) Inhibition of CDK7/cyclin H (unknown origin) in presence of [gamma-33P]-ATP […]. The conditions noted are these: read-out: Ki(app). It counts as protein-complex assay.
The subject of another assay is MDA-MB-453. Nature of the assay: Growth inhibition of human MDA-MB-453 cells after 72 hrs by MTT assay. The conditions noted are these: MDA-MB-453, 72 h. Format: functional. A digest of the protocol:
(§2)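 72 h antiproliferation assay, resazurin read-out for MV4-11 and MTT read-out for MDA-MB-453; values from at least two replicates.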
On the technique in general: Formazan colour is commonly taken as a measure of viable cells.

Another assay deals with MV4-11. Nature of the assay: Growth inhibition of human MV4-11 cells after 72 hrs by resazurin assay. It counts as functional. The conditions noted are these: MV4-11, 72 h. An outline of the steps:
as §2

The target of assay [2] is Cyclin-dependent kinase 1/cyclin B1 (Homo sapiens, UniProt P06493). Put plainly: (§3) Inhibition of CDK1/cyclin B (unknown origin) in presence of [gamma-33P]-ATP […]. It counts as protein-complex assay. The note with it: read-out: Ki(app).
The target in assay [3] is Cyclin-dependent kinase 1/cyclin B1 (Homo sapiens) (UniProt P06493+P14635). The assay is described as §3. It counts as protein-complex assay.
A further assay addresses CDK9/cyclin T1 (Homo sapiens, UniProt P50750). Nature of the assay: Inhibition of CDK9/cyclin T1 (unknown origin) in presence of [gamma-33P]-ATP […]. It counts as protein-complex assay. The note with it: read-out: Ki(app).
Another assay has as its target CDK2/Cyclin A2 (Homo sapiens, UniProt P24941). Nature of the assay: Inhibition of CDK2/cyclin A (unknown origin) in presence of [gamma-33P]-ATP […]. Format: protein-complex assay. The note with it: read-out: Ki(app).
The next assay concerns the target CDK6/cyclin D3 (Homo sapiens, UniProt Q00534). Nature of the assay: Inhibition of CDK6/cyclin D3 (unknown origin) in presence of [gamma-33P]-ATP […]. Format: protein-complex assay. The conditions noted are these: read-out: Ki(app).
Assay [4] addresses Cyclin-dependent kinase 4/cyclin D1 (Homo sapiens, UniProt P11802). Put plainly: Inhibition of CDK4/cyclin D1 (unknown origin) in presence of [gamma-33P]-ATP […]. It counts as protein-complex assay. The note with it: read-out: Ki(app).
Assay [5] deals with Cyclin-dependent kinase 7/ cyclin H (Homo sapiens) (UniProt P51946+P50613). The description is as §1. Format: protein-complex assay.

The source made the active and inactive calls. The calls are words filed in the database; no cut-off is given here.

Cyclin-dependent kinase 1/cyclin B1, sequence (P06493 whole entry): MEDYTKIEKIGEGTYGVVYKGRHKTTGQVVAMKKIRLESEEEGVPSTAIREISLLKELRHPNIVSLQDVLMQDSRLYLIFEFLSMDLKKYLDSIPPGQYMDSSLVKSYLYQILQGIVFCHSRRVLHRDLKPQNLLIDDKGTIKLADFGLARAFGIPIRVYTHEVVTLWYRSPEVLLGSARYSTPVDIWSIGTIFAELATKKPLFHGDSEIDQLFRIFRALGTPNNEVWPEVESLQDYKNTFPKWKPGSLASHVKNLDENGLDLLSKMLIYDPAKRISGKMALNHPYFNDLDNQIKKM
Cyclin-dependent kinase 1/cyclin B1, sequence (P14635 whole entry, further chain): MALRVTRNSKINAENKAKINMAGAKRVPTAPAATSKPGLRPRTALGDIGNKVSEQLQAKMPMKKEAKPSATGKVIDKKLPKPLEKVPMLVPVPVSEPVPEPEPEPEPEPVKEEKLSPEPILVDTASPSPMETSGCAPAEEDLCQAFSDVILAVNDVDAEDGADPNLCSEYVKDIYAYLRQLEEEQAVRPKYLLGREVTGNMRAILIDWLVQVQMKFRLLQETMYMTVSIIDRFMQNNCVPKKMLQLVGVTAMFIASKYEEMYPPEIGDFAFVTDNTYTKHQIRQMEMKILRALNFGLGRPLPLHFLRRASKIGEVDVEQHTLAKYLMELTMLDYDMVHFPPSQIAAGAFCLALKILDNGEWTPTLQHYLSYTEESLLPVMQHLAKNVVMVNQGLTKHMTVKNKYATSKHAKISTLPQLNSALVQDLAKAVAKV
Cyclin-dependent kinase 1/cyclin B1 (Homo sapiens), sequence (P06493 whole entry, looked up): as the sequence (P06493 whole entry) above
Cyclin-dependent kinase 1/cyclin B1 (Homo sapiens), sequence (P14635 whole entry, looked up): as the sequence (P14635 whole entry, further chain) above
Cyclin-dependent kinase 7/ cyclin H, sequence (P51946 whole entry): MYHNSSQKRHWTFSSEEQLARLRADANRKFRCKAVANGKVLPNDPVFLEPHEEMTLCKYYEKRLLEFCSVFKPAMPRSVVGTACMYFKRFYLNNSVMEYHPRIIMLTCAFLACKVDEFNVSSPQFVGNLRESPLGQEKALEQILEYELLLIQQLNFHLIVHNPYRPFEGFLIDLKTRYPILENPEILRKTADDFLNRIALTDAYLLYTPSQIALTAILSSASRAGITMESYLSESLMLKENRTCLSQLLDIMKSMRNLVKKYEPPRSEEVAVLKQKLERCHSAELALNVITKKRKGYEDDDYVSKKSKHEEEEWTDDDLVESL
Cyclin-dependent kinase 7/ cyclin H, sequence (P50613 whole entry): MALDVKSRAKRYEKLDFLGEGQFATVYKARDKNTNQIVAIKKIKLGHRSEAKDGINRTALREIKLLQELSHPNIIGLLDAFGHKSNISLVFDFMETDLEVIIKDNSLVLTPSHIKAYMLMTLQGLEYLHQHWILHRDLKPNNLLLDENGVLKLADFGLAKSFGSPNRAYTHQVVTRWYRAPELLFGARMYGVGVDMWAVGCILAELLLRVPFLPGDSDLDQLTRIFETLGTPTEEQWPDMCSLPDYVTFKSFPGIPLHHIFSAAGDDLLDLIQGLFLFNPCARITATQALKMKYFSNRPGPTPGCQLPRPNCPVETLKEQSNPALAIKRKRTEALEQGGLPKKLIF
CDK9/cyclin T1, sequence (O60563 whole entry): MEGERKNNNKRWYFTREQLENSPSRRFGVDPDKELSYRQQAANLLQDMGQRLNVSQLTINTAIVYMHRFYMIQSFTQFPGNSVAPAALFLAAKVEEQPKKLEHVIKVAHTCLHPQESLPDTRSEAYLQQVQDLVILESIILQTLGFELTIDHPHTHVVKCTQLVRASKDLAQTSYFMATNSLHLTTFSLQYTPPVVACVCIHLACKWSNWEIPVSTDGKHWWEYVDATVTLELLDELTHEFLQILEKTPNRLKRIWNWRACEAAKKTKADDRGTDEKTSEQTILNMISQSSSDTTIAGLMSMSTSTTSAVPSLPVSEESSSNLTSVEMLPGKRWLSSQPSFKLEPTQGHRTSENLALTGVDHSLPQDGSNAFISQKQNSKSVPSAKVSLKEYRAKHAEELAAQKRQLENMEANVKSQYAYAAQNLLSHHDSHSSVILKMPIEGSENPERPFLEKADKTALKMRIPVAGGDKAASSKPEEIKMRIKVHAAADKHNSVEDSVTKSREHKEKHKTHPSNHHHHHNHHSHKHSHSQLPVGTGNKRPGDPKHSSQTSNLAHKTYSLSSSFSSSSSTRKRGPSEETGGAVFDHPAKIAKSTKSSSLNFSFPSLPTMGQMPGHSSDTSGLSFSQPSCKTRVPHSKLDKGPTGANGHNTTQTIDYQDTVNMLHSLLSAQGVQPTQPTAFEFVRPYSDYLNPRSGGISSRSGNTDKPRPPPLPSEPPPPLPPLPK
CDK9/cyclin T1, sequence (P50750 whole entry): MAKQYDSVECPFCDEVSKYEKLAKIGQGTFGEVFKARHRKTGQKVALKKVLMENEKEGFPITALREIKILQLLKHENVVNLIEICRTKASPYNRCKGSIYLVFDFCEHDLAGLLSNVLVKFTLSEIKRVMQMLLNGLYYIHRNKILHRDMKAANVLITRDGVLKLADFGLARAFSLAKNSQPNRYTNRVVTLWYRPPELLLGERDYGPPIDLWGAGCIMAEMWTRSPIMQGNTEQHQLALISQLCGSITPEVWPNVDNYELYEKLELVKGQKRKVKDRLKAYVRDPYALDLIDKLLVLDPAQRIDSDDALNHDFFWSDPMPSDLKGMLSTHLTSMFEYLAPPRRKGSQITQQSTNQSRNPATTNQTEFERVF
CDK6/cyclin D3, sequence (P30281 whole entry): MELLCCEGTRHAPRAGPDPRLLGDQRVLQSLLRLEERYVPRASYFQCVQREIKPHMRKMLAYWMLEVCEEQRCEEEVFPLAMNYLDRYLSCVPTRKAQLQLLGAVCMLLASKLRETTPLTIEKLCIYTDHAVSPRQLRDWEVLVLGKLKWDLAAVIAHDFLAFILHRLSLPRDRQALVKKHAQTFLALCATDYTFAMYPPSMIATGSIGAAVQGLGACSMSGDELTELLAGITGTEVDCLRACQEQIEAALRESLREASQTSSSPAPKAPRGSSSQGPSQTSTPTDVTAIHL
CDK6/cyclin D3, sequence (Q00534 whole entry): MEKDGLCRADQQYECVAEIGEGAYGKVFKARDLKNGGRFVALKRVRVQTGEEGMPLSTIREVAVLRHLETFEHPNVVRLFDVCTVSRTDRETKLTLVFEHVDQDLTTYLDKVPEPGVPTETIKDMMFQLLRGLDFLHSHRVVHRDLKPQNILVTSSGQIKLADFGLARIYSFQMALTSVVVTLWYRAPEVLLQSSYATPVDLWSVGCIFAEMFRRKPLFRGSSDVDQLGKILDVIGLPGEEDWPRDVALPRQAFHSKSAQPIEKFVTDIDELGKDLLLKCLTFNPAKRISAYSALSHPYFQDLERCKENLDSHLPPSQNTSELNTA
Cyclin-dependent kinase 4/cyclin D1, sequence (P11802 whole entry): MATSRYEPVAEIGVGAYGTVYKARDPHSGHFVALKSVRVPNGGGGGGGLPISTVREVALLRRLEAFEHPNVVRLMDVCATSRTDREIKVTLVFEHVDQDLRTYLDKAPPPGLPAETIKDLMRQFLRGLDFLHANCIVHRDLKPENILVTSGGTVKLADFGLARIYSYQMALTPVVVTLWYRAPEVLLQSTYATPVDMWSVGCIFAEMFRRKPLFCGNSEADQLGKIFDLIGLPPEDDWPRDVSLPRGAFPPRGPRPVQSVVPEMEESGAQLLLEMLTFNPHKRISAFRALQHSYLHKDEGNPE
Cyclin-dependent kinase 4/cyclin D1, sequence (P24385 whole entry, further chain): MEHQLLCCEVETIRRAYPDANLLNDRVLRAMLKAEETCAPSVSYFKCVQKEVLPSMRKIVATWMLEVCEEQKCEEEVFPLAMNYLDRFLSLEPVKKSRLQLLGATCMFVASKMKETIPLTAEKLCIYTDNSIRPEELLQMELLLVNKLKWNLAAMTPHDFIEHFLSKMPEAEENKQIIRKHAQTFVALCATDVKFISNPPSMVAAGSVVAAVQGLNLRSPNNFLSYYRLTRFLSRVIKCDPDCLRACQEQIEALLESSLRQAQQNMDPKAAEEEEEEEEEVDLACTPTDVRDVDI

For the compound `CC(=O)N1CCN(c2ccc(Nc3nccc(-c4sc(NC5CCCC5)nc4C)n3)nc2)CC1`, the Ki in assay [1] amounted to 3.45 µM. Moreover, the GI50 (as a rule, the concentration at which growth is held to half of that of the control) worked out at 0.591 µM in the assay on MDA-MB-453 and 0.024 µM in the assay with MV4-11.

For the compound `CN1CCN(c2ccc(Nc3nccc(-c4sc(NC5CCCC5)nc4C(F)(F)F)n3)nc2)CC1`, the Ki in assay [1] amounted to 0.189 µM. The GI50 stood at 0.42 µM in the assay with MDA-MB-453 and 0.001 µM in the assay on MV4-11.

`Cc1nc(NC2CCCC2)sc1-c1nc(Nc2ccc(N3CCNCC3)cn2)ncc1F`: in assay [1], the Ki was found to be 0.79 µM. In addition, the GI50 in the assay on MDA-MB-453 was 0.78 µM; in the assay with MV4-11, 0.053 µM.

Consider `Cc1nc(NC2CCCC2)sc1-c1nc(Nc2ccc(N3CCCNCC3)cn2)ncc1F`, for which the Ki in assay [2] was more than 5 µM; in [1], 0.815 µM. In addition, the GI50 came out at 0.083 µM in the assay with MDA-MB-453 and 0.029 µM with MV4-11.

As for `Cc1nc(NC(C)C)sc1-c1ccnc(Nc2ccc(N3CCNCC3)cn2)n1`, the Ki in assay [1] stood at 0.775 µM. The GI50 in the assay on MDA-MB-453 came to 0.031 µM; in the assay on MV4-11 it was 0.093 µM.

As for `Cc1nc(NC(C)C)sc1-c1ccnc(Nc2ccc(N3CCCNCC3)cn2)n1`, the Ki in [2] was more than 5 µM; in assay [1], 1.16 µM. Besides, the GI50 in the assay with MDA-MB-453 stood at 0.938 µM; in the assay with MV4-11 it was 0.255 µM.

Consider `Cc1nc(N(C)C2CCCC2)sc1-c1ccnc(Nc2ccc(N3CCNCC3)cn2)n1`, for which, in assay [1], the Ki amounted to 3.2 µM. The GI50 in the assay on MDA-MB-453 was found to be 0.402 µM; in the assay on MV4-11, 0.285 µM.

For `CCN1CCN(c2ccc(Nc3ncc(F)c(-c4sc(NC5CCCC5)nc4C)n3)nc2)CC1`, in [3], the “Ki(app)” value was “inactive”. Moreover, the values for the Ki (on CDK9/cyclin T1; in assay [1]) were more than 5 µM and 0.685 µM, respectively. The GI50 with MDA-MB-453 was determined as 0.066 µM; with MV4-11, 0.013 µM.

Take `CCN1CCN(Cc2ccc(Nc3ncc(F)c(-c4sc(NC5CCCC5)nc4C)n3)nc2)CC1` [ULECACICLIB]: in [3], the “Ki(app)” value is “inactive”. In assay [1], the Ki is 0.63 µM. Also, the values for the GI50 in the assay with MDA-MB-453 and in the assay with MV4-11 were 0.622 µM and 0.01 µM, respectively.

Take `O=CN1CCN(c2ccc(Nc3nccc(-c4sc(NC5CCCC5)nc4C(F)(F)F)n3)nc2)CC1`: the Ki on CDK9/cyclin T1 is more than 5 µM; in assay [1], 1.9 µM. Moreover, the GI50 in the assay on MDA-MB-453 is 0.336 µM; in the assay with MV4-11, 0.004 µM.

For the compound `Cc1nc(Nc2ccccc2)sc1-c1ccnc(Nc2ccc(N3CCNCC3)cn2)n1`, the Ki was more than 5 µM at CDK2/Cyclin A2 and 1.66 µM in assay [1]. Besides, the values for the 50% growth inhibitory concentration (GI50) in the assay with MDA-MB-453 and with MV4-11 were 0.279 µM and 0.056 µM, respectively.

Turning to `Cc1nc(NC2CCCC2)sc1-c1ccnc(Nc2ccc(N3CCN(S(C)(=O)=O)CC3)cn2)n1`, the Ki at CDK6/cyclin D3 came out at 0.055 µM; in assay [4], 0.007 µM; in assay [2] it was 1.1 µM; at CDK9/cyclin T1, 1.32 µM; on CDK2/Cyclin A2, 0.077 µM; in [1], 2.64 µM. Besides, the concentration for 50% growth inhibition (GI50) was 0.215 µM in the assay with MDA-MB-453 and 0.176 µM in the assay with MV4-11.

`Cc1nc(NC2CCCC2)sc1-c1nc(Nc2ccc(N3CCOCC3)cn2)ncc1F`: the figures for the Ki (in [2]; on CDK9/cyclin T1; in [1]) were 4.35 µM, more than 5 µM and more than 5 µM, respectively. The GI50 was 1.44 µM in the assay with MDA-MB-453 and 0.29 µM in the assay on MV4-11.

Take `Cc1nc(N(C)c2ccccc2)sc1-c1ccnc(Nc2ccc(N3CCN(C)CC3)cn2)n1`: the Ki in assay [2] and in assay [1] was more than 5 µM throughout. In addition, the concentration for 50% growth inhibition (GI50) with MDA-MB-453 is 0.15 µM; with MV4-11, 0.421 µM.

With `Cc1nc(NC2CCCC2)sc1-c1ccnc(Nc2ccc(N3CCC(N)CC3)cn2)n1`, the Ki in [1] is 1.19 µM. Also, the concentration for 50% growth inhibition (GI50) in the assay on MDA-MB-453 is 0.055 µM; in the assay on MV4-11, 0.013 µM.

Consider `Cc1nc(NC2CCCC2)sc1-c1ccnc(Nc2ccc(N3CCCCC3)cn2)n1`, for which the “Ki(app)” value in assay [3] and in assay [5] was “inactive” throughout. Further, the Ki on CDK9/cyclin T1 and at CDK2/Cyclin A2 was more than 5 µM each time. For the same compound, the GI50 amounted to 7.04 µM in the assay with MDA-MB-453 and 0.191 µM in the assay with MV4-11.

For the compound `Cc1nc(NC2CCCC2)sc1-c1ccnc(Nc2ccc(N3CCCNCC3)cn2)n1`, in assay [1], the Ki is 0.282 µM. Moreover, the values for the GI50 in the assay on MDA-MB-453 and in the assay with MV4-11 were 0.102 µM and 0.029 µM, respectively.

With `CC(=O)N1CCN(c2ccc(Nc3nccc(-c4sc(NC5CCCC5)nc4C(F)(F)F)n3)nc2)CC1`, the Ki on CDK9/cyclin T1 is more than 5 µM; in assay [1], 2.61 µM. Further, the GI50 with MDA-MB-453 worked out at 0.077 µM; in the assay on MV4-11, 0.012 µM.

As for `Cc1nc(N(C)C2CCCC2)sc1-c1ccnc(Nc2ccc(N3CCN(C)CC3)cn2)n1`, the Ki in assay [2] and in assay [1] was more than 5 µM in each case. The GI50 in the assay with MDA-MB-453 was 3.36 µM; in the assay with MV4-11, 0.02 µM.

Take `Cc1nc(NC2CCCC2)sc1-c1ccnc(Nc2ccccn2)n1`: the Ki at CDK9/cyclin T1 was more than 5 µM. Also, the GI50 turned out to be 4.38 µM with MDA-MB-453 and 0.3 µM in the assay with MV4-11.

With `FC(F)(F)c1nc(NC2CCCC2)sc1-c1ccnc(Nc2ccc(N3CCNCC3)cn2)n1`, the Ki in [1] was 0.194 µM. For the same compound, the GI50 turned out to be 0.081 µM in the assay on MDA-MB-453 and 0.002 µM in the assay on MV4-11.

As for `Cc1nc(NC2CCCC2)sc1-c1nc(Nc2ccc(N3CCN(S(C)(=O)=O)CC3)cn2)ncc1F`, the “Ki(app)” value in assay [3] and in assay [5] was “inactive” each time. Also, at CDK9/cyclin T1, the Ki is more than 5 µM. In addition, the 50% growth inhibitory concentration (GI50) in the assay with MDA-MB-453 turned out to be 2.81 µM; in the assay with MV4-11, 2.63 µM.

In the case of `CCN1CCN(c2ccc(Nc3nccc(-c4sc(NC5CCCC5)nc4C)n3)nc2)CC1`, the Ki in [1] was 0.78 µM. Moreover, the values for the GI50 with MDA-MB-453 and with MV4-11 were 0.287 µM and 0.009 µM, respectively.

In the case of `CC(=O)N1CCN(c2ccc(Nc3nccc(-c4sc(N(C)C5CCCC5)nc4C)n3)nc2)CC1`, the Ki on CDK9/cyclin T1 is more than 5 µM. The “Ki(app)” value in [5] was “inactive”. In addition, the results for the GI50 in the assay with MDA-MB-453 and in the assay on MV4-11 were 6.86 µM and 0.328 µM, respectively.

Regarding `Cc1nc(NC(C)C)sc1-c1ccnc(Nc2ccc(N3CCOCC3)cn2)n1`, the Ki (in assay [2]; at CDK9/cyclin T1; in assay [1]) was more than 5 µM in each case. In addition, the GI50 in the assay with MDA-MB-453 was determined as 0.115 µM; in the assay on MV4-11 it was 0.032 µM.

For the compound `CC(=O)N1CCN(c2ccc(Nc3ncc(F)c(-c4sc(NC5CCCC5)nc4C)n3)nc2)CC1`, the Ki in assay [2] and in assay [1] was more than 5 µM each time. For the same compound, the GI50 in the assay on MDA-MB-453 amounted to 8.11 µM; in the assay with MV4-11, 0.015 µM.

In the case of `CCN1CCN(Cc2ccc(Nc3nccc(-c4sc(NC5CCCC5)nc4C)n3)nc2)CC1`, the Ki is more than 5 µM in [2] and 0.211 µM in assay [1]. In addition, the GI50 was 0.069 µM in the assay on MDA-MB-453 and 0.019 µM in the assay with MV4-11.

For `FC(F)(F)c1nc(NC2CCCC2)sc1-c1ccnc(Nc2ccc(N3CCOCC3)cn2)n1`, the “Ki(app)” value in [3] and in assay [5] was “inactive” each time. Besides, the Ki on CDK9/cyclin T1 is more than 5 µM. Besides, the GI50 worked out at 0.415 µM in the assay with MDA-MB-453 and 0.069 µM in the assay on MV4-11.

As for `CC(=O)N1CCN(c2ccc(Nc3nccc(-c4sc(NC(C)C)nc4C)n3)nc2)CC1`, the Ki in assay [1] amounted to 4.39 µM. Further, the results for the GI50 with MDA-MB-453 and in the assay on MV4-11 were 0.344 µM and 2.07 µM, respectively.

Consider `Cc1nc(NC(C)C)sc1-c1ccnc(Nc2ccc(N3CCN(C)CC3)cn2)n1`, for which the Ki in assay [1] was 0.76 µM. Besides, the GI50 was found to be 0.618 µM in the assay with MDA-MB-453 and 0.075 µM with MV4-11.

Consider `Cc1nc(NC2CCCC2)sc1-c1ccnc(Nc2ccc(N3CCN(C)CC3)cn2)n1`, for which, in assay [1], the Ki stood at 0.865 µM. Moreover, the concentration for 50% growth inhibition (GI50) in the assay with MDA-MB-453 came to 0.13 µM; in the assay on MV4-11 it was 0.009 µM.
